Experiments:
Type in all cases: functional
Aspergillus niger [1] = assay: Antifungal activity against Aspergillus niger at 500 ug after 24 hrs by paper disc technique; details: for zone of inhibition at 500 µg/disc: Aspergillus niger, 24 h, read-out: DIZ
Method in brief: (§1)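 Paper disc diffusion on double-layer potato dextrose agar: 15 mL sterile base topped with 15 mL medium seeded at 40 °C with spores from ten-day cultures; streptomycin added to prevent bacterial growth. Compounds dissolved in DMF at 500 or 1000 µg/mL and applied to 6 mm filter paper discs on chilled seeded plates. Plates incubated at 28 ± 2 °C. Inhibition zone measured from disc centre at 24 h, percent inhibition calculated as (C − T)/C × 100. Fluconazole at same concentrations served as standard.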

Aspergillus niger [2] = assay: Antifungal activity against Aspergillus niger at 1000 ug after 24 hrs by paper disc technique; details: for zone of inhibition at 1000 µg/disc: Aspergillus niger, 24 h, read-out: DIZ; method in brief: as §1
Aspergillus flavus [3] = assay: Antifungal activity against Aspergillus flavus at 500 ug after 24 hrs by paper disc technique; details: for zone of inhibition at 500 µg/disc: Aspergillus flavus, 24 h, read-out: DIZ; method in brief: as §1
Aspergillus flavus [4] = assay: Antifungal activity against Aspergillus flavus at 1000 ug after 24 hrs by paper disc technique; details: for zone of inhibition at 1000 µg/disc: Aspergillus flavus, 24 h, read-out: DIZ; method in brief: as §1
Rhizopus [5] = assay: Antifungal activity against Rhizopus species at 500 ug after 24 hrs by paper disc technique; details: for zone of inhibition at 500 µg/disc: Rhizopus, 24 h, read-out: DIZ; method in brief: as §1
Rhizopus [6] = assay: Antifungal activity against Rhizopus species at 1000 ug after 24 hrs by paper disc technique; details: for zone of inhibition at 1000 µg/disc: Rhizopus, 24 h, read-out: DIZ; method in brief: as §1
Penicillium sp. [7] = assay: Antifungal activity against Penicillium species at 500 ug after 24 hrs by paper disc technique; details: for zone of inhibition at 500 µg/disc: Penicillium sp., 24 h, read-out: DIZ; method in brief: as §1
Penicillium sp. [8] = assay: Antifungal activity against Penicillium species at 1000 ug after 24 hrs by paper disc technique; details: for zone of inhibition at 1000 µg/disc: Penicillium sp., 24 h, read-out: DIZ; method in brief: as §1

Cc1n[nH]c2c1C=Nc1nnc(-c3ccccc3)n1N2
Activity (Aspergillus niger [1]): 36.66% | zone of inhibition at 500 µg/disc (Aspergillus niger [1]): 22 mm | percent inhibition (Aspergillus niger [2]): 53.33% | zone of inhibition at 1000 µg/disc (Aspergillus niger [2]): 32 mm | Activity (Aspergillus flavus [3]): 33.33% | zone of inhibition at 500 µg/disc (Aspergillus flavus [3]): 20 mm | percent growth inhibition (Aspergillus flavus [4]): 40% | zone of inhibition at 1000 µg/disc (Aspergillus flavus [4]): 24 mm | Activity (Rhizopus [5]): 53.33% | zone of inhibition at 500 µg/disc (Rhizopus [5]): 32 mm | Activity (Rhizopus [6]): 60.66% | zone of inhibition at 1000 µg/disc (Rhizopus [6]): 40 mm | Activity (Penicillium sp. [7]): 10% | zone of inhibition at 500 µg/disc (Penicillium sp. [7]): 6 mm | percent inhibition (Penicillium sp. [8]): 13.33% | zone of inhibition at 1000 µg/disc (Penicillium sp. [8]): 8 mm

Cc1n[nH]c2c1C=Nc1nnc(-c3ccc(Cl)cc3)n1N2
Activity (Aspergillus niger [1]): 38.33% | zone of inhibition at 500 µg/disc (Aspergillus niger [1]): 23 mm | percent inhibition (Aspergillus niger [2]): 53.33% | zone of inhibition at 1000 µg/disc (Aspergillus niger [2]): 32 mm | Activity (Aspergillus flavus [3]): 36.66% | zone of inhibition at 500 µg/disc (Aspergillus flavus [3]): 22 mm | percent growth inhibition (Aspergillus flavus [4]): 40% | zone of inhibition at 1000 µg/disc (Aspergillus flavus [4]): 24 mm | Activity (Rhizopus [5]): 51.66% | zone of inhibition at 500 µg/disc (Rhizopus [5]): 31 mm | Activity (Rhizopus [6]): 60.66% | zone of inhibition at 1000 µg/disc (Rhizopus [6]): 40 mm | Activity (Penicillium sp. [7]): 13.33% | zone of inhibition at 500 µg/disc (Penicillium sp. [7]): 8 mm | percent inhibition (Penicillium sp. [8]): 15% | zone of inhibition at 1000 µg/disc (Penicillium sp. [8]): 9 mm

C1=Nc2nnc(-c3ccccc3)n2Nc2c1c(-c1ccccc1)nn2-c1ccccc1
Activity (Aspergillus niger [1]): 33.33% | zone of inhibition at 500 µg/disc (Aspergillus niger [1]): 20 mm | percent inhibition (Aspergillus niger [2]): 51.66% | zone of inhibition at 1000 µg/disc (Aspergillus niger [2]): 31 mm | Activity (Aspergillus flavus [3]): 35.36% | zone of inhibition at 500 µg/disc (Aspergillus flavus [3]): 21 mm | percent growth inhibition (Aspergillus flavus [4]): 35.36% | zone of inhibition at 1000 µg/disc (Aspergillus flavus [4]): 21 mm | Activity (Rhizopus [5]): 66.66% | zone of inhibition at 500 µg/disc (Rhizopus [5]): 36 mm | Activity (Rhizopus [6]): 65% | zone of inhibition at 1000 µg/disc (Rhizopus [6]): 39 mm | Activity (Penicillium sp. [7]): 8.33% | zone of inhibition at 500 µg/disc (Penicillium sp. [7]): 5 mm | percent inhibition (Penicillium sp. [8]): 3.33% | zone of inhibition at 1000 µg/disc (Penicillium sp. [8]): 2 mm

Brc1ccc(-c2nn(-c3ccccc3)c3c2C=Nc2nnc(Cc4ccccc4)n2N3)cc1
Activity (Aspergillus niger [1]): 3.33% | zone of inhibition at 500 µg/disc (Aspergillus niger [1]): 2 mm | percent inhibition (Aspergillus niger [2]): 23.33% | zone of inhibition at 1000 µg/disc (Aspergillus niger [2]): 14 mm | Activity (Aspergillus flavus [3]): 33.33% | zone of inhibition at 500 µg/disc (Aspergillus flavus [3]): 20 mm | percent growth inhibition (Aspergillus flavus [4]): 13.33% | zone of inhibition at 1000 µg/disc (Aspergillus flavus [4]): 8 mm | Activity (Rhizopus [5]): 46.66% | zone of inhibition at 500 µg/disc (Rhizopus [5]): 28 mm | Activity (Rhizopus [6]): 40% | zone of inhibition at 1000 µg/disc (Rhizopus [6]): 24 mm | Activity (Penicillium sp. [7]): 8.33% | zone of inhibition at 500 µg/disc (Penicillium sp. [7]): 5 mm

Clc1ccc(-c2nnc3n2Nc2c(c(-c4ccc(Br)cc4)nn2-c2ccccc2)C=N3)cc1
Activity (Aspergillus niger [1]): 53.33% | zone of inhibition at 500 µg/disc (Aspergillus niger [1]): 32 mm | percent inhibition (Aspergillus niger [2]): 35.36% | zone of inhibition at 1000 µg/disc (Aspergillus niger [2]): 21 mm | Activity (Aspergillus flavus [3]): 36.66% | zone of inhibition at 500 µg/disc (Aspergillus flavus [3]): 22 mm | percent growth inhibition (Aspergillus flavus [4]): 40% | zone of inhibition at 1000 µg/disc (Aspergillus flavus [4]): 24 mm | Activity (Rhizopus [5]): 60.66% | zone of inhibition at 500 µg/disc (Rhizopus [5]): 40 mm | Activity (Rhizopus [6]): 53.33% | zone of inhibition at 1000 µg/disc (Rhizopus [6]): 32 mm | Activity (Penicillium sp. [7]): 15% | zone of inhibition at 500 µg/disc (Penicillium sp. [7]): 9 mm | percent inhibition (Penicillium sp. [8]): 13.33% | zone of inhibition at 1000 µg/disc (Penicillium sp. [8]): 8 mm

O=[N+]([O-])c1ccc(-c2nnc3n2Nc2c(c(-c4ccc(Br)cc4)nn2-c2ccccc2)C=N3)cc1
Activity (Aspergillus niger [1]): 23.33% | zone of inhibition at 500 µg/disc (Aspergillus niger [1]): 14 mm | percent inhibition (Aspergillus niger [2]): 3.33% | zone of inhibition at 1000 µg/disc (Aspergillus niger [2]): 2 mm | Activity (Aspergillus flavus [3]): 31.33% | zone of inhibition at 500 µg/disc (Aspergillus flavus [3]): 18 mm | percent growth inhibition (Aspergillus flavus [4]): 13.33% | zone of inhibition at 1000 µg/disc (Aspergillus flavus [4]): 8 mm | Activity (Rhizopus [5]): 40% | zone of inhibition at 500 µg/disc (Rhizopus [5]): 24 mm | Activity (Rhizopus [6]): 35.36% | zone of inhibition at 1000 µg/disc (Rhizopus [6]): 21 mm | Activity (Penicillium sp. [7]): 3.33% | zone of inhibition at 500 µg/disc (Penicillium sp. [7]): 2 mm | percent inhibition (Penicillium sp. [8]): 8.33% | zone of inhibition at 1000 µg/disc (Penicillium sp. [8]): 5 mm

Brc1ccc(-c2nn(-c3ccccc3)c3c2C=Nc2nnc(-c4ccccc4)n2N3)cc1
Activity (Aspergillus niger [1]): 3.33% | zone of inhibition at 500 µg/disc (Aspergillus niger [1]): 2 mm | percent inhibition (Aspergillus niger [2]): 21.33% | zone of inhibition at 1000 µg/disc (Aspergillus niger [2]): 12 mm | Activity (Aspergillus flavus [3]): 31.33% | zone of inhibition at 500 µg/disc (Aspergillus flavus [3]): 18 mm | percent growth inhibition (Aspergillus flavus [4]): 11.33% | zone of inhibition at 1000 µg/disc (Aspergillus flavus [4]): 6 mm | Activity (Rhizopus [5]): 42.66% | zone of inhibition at 500 µg/disc (Rhizopus [5]): 26 mm | Activity (Rhizopus [6]): 38% | zone of inhibition at 1000 µg/disc (Rhizopus [6]): 22 mm | Activity (Penicillium sp. [7]): 8.33% | zone of inhibition at 500 µg/disc (Penicillium sp. [7]): 5 mm | percent inhibition (Penicillium sp. [8]): 13.33% | zone of inhibition at 1000 µg/disc (Penicillium sp. [8]): 8 mm

O=[N+]([O-])c1ccc(-c2nn(-c3ccccc3)c3c2C=Nc2nnc(-c4ccccc4)n2N3)cc1
Activity (Aspergillus niger [1]): 51.66% | zone of inhibition at 500 µg/disc (Aspergillus niger [1]): 31 mm | percent inhibition (Aspergillus niger [2]): 33.33% | zone of inhibition at 1000 µg/disc (Aspergillus niger [2]): 20 mm | Activity (Aspergillus flavus [3]): 40% | zone of inhibition at 500 µg/disc (Aspergillus flavus [3]): 24 mm | percent growth inhibition (Aspergillus flavus [4]): 36.66% | zone of inhibition at 1000 µg/disc (Aspergillus flavus [4]): 22 mm | Activity (Rhizopus [5]): 65% | zone of inhibition at 500 µg/disc (Rhizopus [5]): 39 mm | Activity (Rhizopus [6]): 66.66% | zone of inhibition at 1000 µg/disc (Rhizopus [6]): 36 mm | Activity (Penicillium sp. [7]): 12.98% | zone of inhibition at 500 µg/disc (Penicillium sp. [7]): 7 mm | percent inhibition (Penicillium sp. [8]): 15% | zone of inhibition at 1000 µg/disc (Penicillium sp. [8]): 9 mm

O=[N+]([O-])c1ccc(-c2nn(-c3ccccc3)c3c2C=Nc2nnc(Cc4ccccc4)n2N3)cc1
Activity (Aspergillus niger [1]): 3.33% | zone of inhibition at 500 µg/disc (Aspergillus niger [1]): 2 mm | percent inhibition (Aspergillus niger [2]): 23.33% | zone of inhibition at 1000 µg/disc (Aspergillus niger [2]): 14 mm | Activity (Aspergillus flavus [3]): 33.33% | zone of inhibition at 500 µg/disc (Aspergillus flavus [3]): 20 mm | percent growth inhibition (Aspergillus flavus [4]): 13.33% | zone of inhibition at 1000 µg/disc (Aspergillus flavus [4]): 8 mm | Activity (Rhizopus [5]): 46.66% | zone of inhibition at 500 µg/disc (Rhizopus [5]): 28 mm | Activity (Rhizopus [6]): 40% | zone of inhibition at 1000 µg/disc (Rhizopus [6]): 24 mm

O=[N+]([O-])c1ccc(-c2nn(-c3ccccc3)c3c2C=Nc2nnc(-c4ccc([N+](=O)[O-])cc4)n2N3)cc1
Activity (Aspergillus niger [1]): 13.33% | zone of inhibition at 500 µg/disc (Aspergillus niger [1]): 8 mm | percent inhibition (Aspergillus niger [2]): 25% | zone of inhibition at 1000 µg/disc (Aspergillus niger [2]): 15 mm | Activity (Aspergillus flavus [3]): 5% | zone of inhibition at 500 µg/disc (Aspergillus flavus [3]): 3 mm | percent growth inhibition (Aspergillus flavus [4]): 15% | zone of inhibition at 1000 µg/disc (Aspergillus flavus [4]): 9 mm | Activity (Rhizopus [5]): 30% | zone of inhibition at 500 µg/disc (Rhizopus [5]): 18 mm | Activity (Rhizopus [6]): 38.33% | zone of inhibition at 1000 µg/disc (Rhizopus [6]): 23 mm

OC(Cn1cncn1)(Cn1cncn1)c1ccc(F)cc1F [FLUCONAZOLE]
Activity (Aspergillus niger [1]): 70% | zone of inhibition at 500 µg/disc (Aspergillus niger [1]): 42 mm | percent inhibition (Aspergillus niger [2]): 80% | zone of inhibition at 1000 µg/disc (Aspergillus niger [2]): 48 mm | Activity (Aspergillus flavus [3]): 58.33% | zone of inhibition at 500 µg/disc (Aspergillus flavus [3]): 35 mm | percent growth inhibition (Aspergillus flavus [4]): 70% | zone of inhibition at 1000 µg/disc (Aspergillus flavus [4]): 42 mm | Activity (Rhizopus [5]): 63.33% | zone of inhibition at 500 µg/disc (Rhizopus [5]): 38 mm | Activity (Rhizopus [6]): 70% | zone of inhibition at 1000 µg/disc (Rhizopus [6]): 42 mm | Activity (Penicillium sp. [7]): 86.66% | zone of inhibition at 500 µg/disc (Penicillium sp. [7]): 52 mm | percent inhibition (Penicillium sp. [8]): 90% | zone of inhibition at 1000 µg/disc (Penicillium sp. [8]): 54 mm

— ChEMBL document CHEMBL1667757, “Efficient and novel one-pot synthesis of antifungal active 1-substituted-8-aryl-3-alkyl/aryl-4H-pyrazolo[4,5-f][1,2,4]triazolo[4,3-b][1,2,4]triazepines using solid support” (2011)
